Legend:
[1] = Solubility of the compound; type: physicochemical
Acetylcholinesterase = Acetylcholinesterase (Electrophorus electricus, UniProt O42275); experiment: Inhibition of Electrophorus electricus AChE using acetylthiocholine iodide as substrate after 20 mins measured for 1 min interval for 30 mins by Ellman's method
Cholinesterase = Cholinesterase (Equus caballus, UniProt P81908); experiment: Inhibition of equine serum BChE using butyrylthiocholine iodide as substrate after 20 mins measured for 1 min interval for 30 mins by Ellman's method
[2] = Selectivity ratio of Ki for Electrophorus electricus AChE to Ki for equine serum BChE
Summary of the method: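 Ki from Ellman kinetics at pH 8.0 and 30 °C after 20 min enzyme–inhibitor–DTNB preincubation. Inhibitor at several concentrations plus a water blank; ATChI or BTChI at 0.9375, 0.625, 0.325 and 0.1875 mM. A415 read every 1 min for 30 min, in triplicate. Ki from Lineweaver-Burk, Dixon and Cornish-Bowden plots; F = Ki(AChE)/Ki(BChE).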

Sequence of Cholinesterase (P81908 whole entry): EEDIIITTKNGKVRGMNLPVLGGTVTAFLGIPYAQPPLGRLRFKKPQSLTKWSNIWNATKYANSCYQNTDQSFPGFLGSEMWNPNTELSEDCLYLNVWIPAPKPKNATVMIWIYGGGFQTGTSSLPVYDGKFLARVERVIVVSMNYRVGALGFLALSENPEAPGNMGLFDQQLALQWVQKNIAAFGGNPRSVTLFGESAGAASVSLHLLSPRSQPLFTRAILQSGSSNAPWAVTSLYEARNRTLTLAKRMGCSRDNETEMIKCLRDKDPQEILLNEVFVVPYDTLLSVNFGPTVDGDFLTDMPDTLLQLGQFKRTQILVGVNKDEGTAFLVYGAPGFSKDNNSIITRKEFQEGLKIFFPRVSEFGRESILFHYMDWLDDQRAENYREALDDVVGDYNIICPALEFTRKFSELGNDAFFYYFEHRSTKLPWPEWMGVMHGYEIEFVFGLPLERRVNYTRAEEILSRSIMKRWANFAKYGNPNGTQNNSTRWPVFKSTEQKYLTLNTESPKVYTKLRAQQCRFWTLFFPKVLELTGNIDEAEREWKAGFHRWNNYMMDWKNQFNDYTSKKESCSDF
Sequence of Acetylcholinesterase (O42275 whole entry): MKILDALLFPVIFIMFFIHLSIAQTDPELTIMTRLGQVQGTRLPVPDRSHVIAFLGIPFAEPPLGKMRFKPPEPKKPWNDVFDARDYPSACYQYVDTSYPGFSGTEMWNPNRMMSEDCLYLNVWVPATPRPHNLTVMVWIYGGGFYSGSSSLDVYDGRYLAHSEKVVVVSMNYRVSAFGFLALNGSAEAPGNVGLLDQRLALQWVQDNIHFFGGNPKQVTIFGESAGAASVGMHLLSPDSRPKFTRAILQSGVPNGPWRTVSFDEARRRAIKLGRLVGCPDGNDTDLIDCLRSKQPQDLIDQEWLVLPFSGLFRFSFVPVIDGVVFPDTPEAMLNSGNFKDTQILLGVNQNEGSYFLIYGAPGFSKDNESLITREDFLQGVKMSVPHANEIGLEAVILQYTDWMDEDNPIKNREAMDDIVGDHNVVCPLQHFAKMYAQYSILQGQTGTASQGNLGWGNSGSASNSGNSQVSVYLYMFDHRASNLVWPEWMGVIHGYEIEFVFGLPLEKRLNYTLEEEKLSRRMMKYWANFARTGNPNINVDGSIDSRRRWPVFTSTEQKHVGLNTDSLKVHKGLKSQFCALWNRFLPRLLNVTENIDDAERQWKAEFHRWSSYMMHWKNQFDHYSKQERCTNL

| SMILES | solubility [1] | Ki (Acetylcholinesterase) | Ki (Cholinesterase) | Ratio Ki [2] |
| --- | --- | --- | --- | --- |
| COC(=O)[C@@]1(C)CC[C@]2(C)CC[C@]3(C)C(=CC(=O)[C@@H]4[C@@]5(C)CC[C@H](OC(=O)[C@H](C)N)C(C)(C)[C@@H]5CC[C@]43C)[C@@H]2C1 [listing 1 of 3 here] | Insoluble | – | – | – |
| CC1(C)[C@@H](O)CC[C@]2(C)[C@H]3C(=O)C=C4[C@@H]5C[C@@](C)(C(=O)NCCCCCN)CC[C@]5(C)CC[C@@]4(C)[C@]3(C)CC[C@@H]12 | – | > 100 µM | > 100 µM | – |
| COC(=O)[C@@]1(C)CC[C@]2(C)CC[C@]3(C)C(=CC(=O)[C@@H]4[C@@]5(C)CC[C@H](OC(=O)[C@@H]6CCCN6)C(C)(C)[C@@H]5CC[C@]43C)[C@@H]2C1 | – | 23.5 µM | > 100 µM | < 0.24 |
| COC(=O)[C@@]1(C)CC[C@]2(C)CC[C@]3(C)C(=CC(=O)[C@@H]4[C@@]5(C)CC[C@H](OC(=O)[C@@H](N)CCCCN)C(C)(C)[C@@H]5CC[C@]43C)[C@@H]2C1 | – | 20 µM | > 100 µM | < 0.2 |
| CCOC(=O)[C@@]1(C)CC[C@]2(C)CC[C@]3(C)C(=CC(=O)[C@@H]4[C@@]5(C)CC[C@H](OC(=O)[C@@H](N)Cc6ccccc6)C(C)(C)[C@@H]5CC[C@]43C)[C@@H]2C1 | – | 13.7 µM | > 100 µM | < 0.14 |
| COC(=O)[C@@]1(C)CC[C@]2(C)CC[C@]3(C)C(=CC(=O)[C@@H]4[C@@]5(C)CC[C@H](OC(=O)[C@H](C)N)C(C)(C)[C@@H]5CC[C@]43C)[C@@H]2C1 [listing 2 of 3 here] | – | – | – | < 0.21 |
| CC1(C)[C@@H](O)CC[C@]2(C)[C@H]3C(=O)C=C4[C@@H]5C[C@@](C)(C(=O)O)CC[C@]5(C)CC[C@@]4(C)[C@]3(C)CC[C@@H]12 [ENOXOLONE] | – | > 100 µM | > 100 µM | – |
| COC(=O)[C@@]1(C)CC[C@]2(C)CC[C@]3(C)C(=CC(=O)[C@@H]4[C@@]5(C)CC[C@H](OC(=O)CN)C(C)(C)[C@@H]5CC[C@]43C)[C@@H]2C1 | – | 19.8 µM | > 100 µM | < 0.2 |
| CC1(C)[C@@H](OC(=O)CN)CC[C@]2(C)[C@H]3C(=O)C=C4[C@@H]5C[C@@](C)(C(=O)O)CC[C@]5(C)CC[C@@]4(C)[C@]3(C)CC[C@@H]12 | – | > 100 µM | > 100 µM | – |
| COC(=O)[C@@]1(C)CC[C@]2(C)CC[C@]3(C)C(=CC(=O)[C@@H]4[C@@]5(C)CC[C@H](OC(=O)[C@@H](C)N)C(C)(C)[C@@H]5CC[C@]43C)[C@@H]2C1 | – | 17.7 µM | > 100 µM | < 0.18 |
| COC(=O)[C@@]1(C)CC[C@]2(C)CC[C@]3(C)C(=CC(=O)[C@@H]4[C@@]5(C)CC[C@H](OC(=O)[C@H](C)N)C(C)(C)[C@@H]5CC[C@]43C)[C@@H]2C1 [listing 3 of 3 here] | – | 20.8 µM | > 100 µM | – |
| COC(=O)[C@@]1(C)CC[C@]2(C)CC[C@]3(C)C(=CC(=O)[C@@H]4[C@@]5(C)CC[C@H](OC(=O)[C@@H](N)C(C)C)C(C)(C)[C@@H]5CC[C@]43C)[C@@H]2C1 | Insoluble | – | – | – |
| CC[C@H](C)[C@H](N)C(=O)O[C@H]1CC[C@]2(C)[C@H]3C(=O)C=C4[C@@H]5C[C@@](C)(C(=O)OC)CC[C@]5(C)CC[C@@]4(C)[C@]3(C)CC[C@H]2C1(C)C | Insoluble | – | – | – |
| CCOC(=O)[C@@]1(C)CC[C@]2(C)CC[C@]3(C)C(=CC(=O)[C@@H]4[C@@]5(C)CC[C@H](OC(=O)[C@H](Cc6ccccc6)NC(=O)OC(C)(C)C)C(C)(C)[C@@H]5CC[C@]43C)[C@@H]2C1 | – | > 2 µM | > 2 µM | – |
| COC(=O)[C@@]1(C)CC[C@]2(C)CC[C@]3(C)C(=CC(=O)[C@@H]4[C@@]5(C)CC[C@H](OC(=O)[C@@H](N)CC(=O)O)C(C)(C)[C@@H]5CC[C@]43C)[C@@H]2C1 | – | 16.2 µM | > 100 µM | < 0.16 |
| C[C@H](N)C(=O)O[C@H]1CC[C@]2(C)[C@H]3C(=O)C=C4[C@@H]5C[C@@](C)(C(=O)O)CC[C@]5(C)CC[C@@]4(C)[C@]3(C)CC[C@H]2C1(C)C | – | 24 µM | > 100 µM | < 0.24 |
| CCOC(=O)[C@@]1(C)CC[C@]2(C)CC[C@]3(C)C(=CC(=O)[C@@H]4[C@@]5(C)CC[C@H](OC(=O)[C@H](N)Cc6c[nH]c7ccccc67)C(C)(C)[C@@H]5CC[C@]43C)[C@@H]2C1 | – | 11.7 µM | > 100 µM | < 0.12 |

| SMILES | solubility [1] | Ki (Acetylcholinesterase) | Ki (Cholinesterase) | Ratio Ki [2] |
| --- | --- | --- | --- | --- |
| COC(=O)[C@@]1(C)CC[C@]2(C)CC[C@]3(C)C(=CC(=O)[C@@H]4[C@@]5(C)CC[C@H](OC(=O)[C@@H](N)Cc6ccccc6)C(C)(C)[C@@H]5CC[C@]43C)[C@@H]2C1 | – | 20.7 µM | > 100 µM | < 0.21 |
| COC(=O)[C@@]1(C)CC[C@]2(C)CC[C@]3(C)C(=CC(=O)[C@@H]4[C@@]5(C)CC[C@H](OC(=O)[C@@H](N)CC(=O)OCc6ccccc6)C(C)(C)[C@@H]5CC[C@]43C)[C@@H]2C1 | – | 28.1 µM | > 100 µM | < 0.28 |
| CNCC(=O)O[C@H]1CC[C@]2(C)[C@H]3C(=O)C=C4[C@@H]5C[C@@](C)(C(=O)OC)CC[C@]5(C)CC[C@@]4(C)[C@]3(C)CC[C@H]2C1(C)C | – | 20.4 µM | > 100 µM | < 0.21 |
| COC(=O)[C@@]1(C)CC[C@]2(C)CC[C@]3(C)C(=CC(=O)[C@@H]4[C@@]5(C)CC[C@H](OC(=O)[C@@H](N)CSCc6ccccc6)C(C)(C)[C@@H]5CC[C@]43C)[C@@H]2C1 | – | 40.6 µM | > 100 µM | < 0.41 |
| COC(=O)[C@@]1(C)CC[C@]2(C)CC[C@]3(C)C(=CC(=O)[C@@H]4[C@@]5(C)CC[C@H](OC(=O)[C@@H](N)CCCN)C(C)(C)[C@@H]5CC[C@]43C)[C@@H]2C1 | Insoluble | – | – | – |
| COC(=O)[C@@]1(C)CC[C@]2(C)CC[C@]3(C)C(=CC(=O)[C@@H]4[C@@]5(C)CC[C@H](OC(=O)[C@@H](N)CC(C)C)C(C)(C)[C@@H]5CC[C@]43C)[C@@H]2C1 | Insoluble | – | – | – |
| CC1(C)[C@@H](O)CC[C@]2(C)[C@H]3C(=O)C=C4[C@@H]5C[C@@](C)(C(=O)NCCN)CC[C@]5(C)CC[C@@]4(C)[C@]3(C)CC[C@@H]12 | – | > 100 µM | > 100 µM | – |
| CC1(C)[C@@H](O)CC[C@]2(C)[C@H]3C(=O)C=C4[C@@H]5C[C@@](C)(C(=O)OCCBr)CC[C@]5(C)CC[C@@]4(C)[C@]3(C)CC[C@@H]12 | – | 23.8 µM | > 100 µM | < 0.24 |
| COC(=O)C[C@H](N)C(=O)O[C@H]1CC[C@]2(C)[C@H]3C(=O)C=C4[C@@H]5C[C@@](C)(C(=O)OC)CC[C@]5(C)CC[C@@]4(C)[C@]3(C)CC[C@H]2C1(C)C | Insoluble | – | – | – |
| C=CCCOC(=O)[C@@]1(C)CC[C@]2(C)CC[C@]3(C)C(=CC(=O)[C@@H]4[C@@]5(C)CC[C@H](O)C(C)(C)[C@@H]5CC[C@]43C)[C@@H]2C1 | – | 14.9 µM | > 100 µM | < 0.15 |
| CC1(C)[C@@H](O)CC[C@]2(C)[C@H]3C(=O)C=C4[C@@H]5C[C@@](C)(C(=O)NCCCCN)CC[C@]5(C)CC[C@@]4(C)[C@]3(C)CC[C@@H]12 | – | 41.8 µM | 74.3 µM | 0.56 |
| COC(=O)[C@@]1(C)CC[C@]2(C)CC[C@]3(C)C(=CC(=O)[C@@H]4[C@@]5(C)CC[C@H](OC(=O)[C@@H](N)CCC(=O)O)C(C)(C)[C@@H]5CC[C@]43C)[C@@H]2C1 | – | 18.9 µM | > 100 µM | < 0.19 |
| COC(=O)CC[C@H](N)C(=O)O[C@H]1CC[C@]2(C)[C@H]3C(=O)C=C4[C@@H]5C[C@@](C)(C(=O)OC)CC[C@]5(C)CC[C@@]4(C)[C@]3(C)CC[C@H]2C1(C)C | Insoluble | – | – | – |
| CC1(C)[C@@H](O)CC[C@]2(C)[C@H]3C(=O)C=C4[C@@H]5C[C@@](C)(C(=O)O/C(=N\C6CCCCC6)NC6CCCCC6)CC[C@]5(C)CC[C@@]4(C)[C@]3(C)CC[C@@H]12 | – | > 10 µM | > 10 µM | – |
| CC(C)(C)OC(=O)NCCCNC(=O)[C@@]1(C)CC[C@]2(C)CC[C@]3(C)C(=CC(=O)[C@@H]4[C@@]5(C)CC[C@H](O)C(C)(C)[C@@H]5CC[C@]43C)[C@@H]2C1 | – | > 10 µM | > 10 µM | – |
| CC1(C)[C@@H](O)CC[C@]2(C)[C@H]3C(=O)C=C4[C@@H]5C[C@@](C)(C(=O)OC/C=C/CBr)CC[C@]5(C)CC[C@@]4(C)[C@]3(C)CC[C@@H]12 | – | 29.6 µM | > 40 µM | < 0.74 |
